Test results from ChEMBL document CHEMBL2163220 (J Med Chem, 2012).
Numbering of substitutions follows the chain as printed. Active and inactive are the calls of the source. The rule behind the calls is not given here.

Tests used:
[1] = test system: T1, Androgen receptor (Homo sapiens), P10275 [H875Y]; test: Agonist activity at androgen receptor H874Y mutant expressed in human PC3 cells assessed as stimulation of receptor transactivation at 0.1 to 1 uM by luciferase reporter gene assay; type: functional, cell-based; conditions: PC-3
T1 sequence (whole entry): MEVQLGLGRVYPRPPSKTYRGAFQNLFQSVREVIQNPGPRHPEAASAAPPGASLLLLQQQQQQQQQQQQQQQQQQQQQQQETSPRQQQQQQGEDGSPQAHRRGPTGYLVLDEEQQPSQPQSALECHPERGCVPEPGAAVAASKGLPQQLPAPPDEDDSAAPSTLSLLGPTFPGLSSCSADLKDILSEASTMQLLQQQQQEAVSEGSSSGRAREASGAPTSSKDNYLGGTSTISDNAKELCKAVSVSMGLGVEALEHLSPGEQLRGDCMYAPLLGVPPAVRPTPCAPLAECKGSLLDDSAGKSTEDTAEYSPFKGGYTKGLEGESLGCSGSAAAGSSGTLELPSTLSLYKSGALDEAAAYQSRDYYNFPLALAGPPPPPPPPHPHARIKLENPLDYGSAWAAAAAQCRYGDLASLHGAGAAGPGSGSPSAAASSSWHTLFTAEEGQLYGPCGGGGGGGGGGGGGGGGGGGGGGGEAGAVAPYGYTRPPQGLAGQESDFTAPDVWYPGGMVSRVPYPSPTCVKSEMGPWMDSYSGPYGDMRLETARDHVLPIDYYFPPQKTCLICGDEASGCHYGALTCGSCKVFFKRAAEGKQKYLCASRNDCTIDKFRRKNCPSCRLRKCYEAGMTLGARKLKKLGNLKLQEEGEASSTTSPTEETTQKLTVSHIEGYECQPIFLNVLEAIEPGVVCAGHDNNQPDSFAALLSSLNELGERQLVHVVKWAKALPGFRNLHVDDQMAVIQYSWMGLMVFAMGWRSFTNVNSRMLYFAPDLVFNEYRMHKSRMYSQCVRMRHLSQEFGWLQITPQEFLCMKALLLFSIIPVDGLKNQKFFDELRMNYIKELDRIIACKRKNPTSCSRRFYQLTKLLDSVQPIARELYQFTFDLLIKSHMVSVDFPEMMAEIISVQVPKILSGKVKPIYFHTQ
Summary of the method: (§1)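 Full-length wild-type or mutant AR plasmid transiently transfected into PC-3 cells with MMTV-luc and Renilla luciferase reporters. Cells treated with DMSO vehicle or compound at 0.1 and 1 μM, alone or with 0.1 nM DHT. Luciferase read as relative luciferase units. Run in triplicate.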

LNCaP = test: Cytotoxicity against human LNCAP cells incubated for 72 hrs by MTT assay; type: functional, cell-based
Summary of the method: (§2)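 MTT assay run across a panel of prostate cancer cell lines.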

[2] = test system: T1, Androgen receptor (Homo sapiens), P10275 [H875Y]; test: Antagonist activity at androgen receptor H874Y mutant expressed in human PC3 cells assessed as reduction in DHT-induced receptor transactivation at 0.1 to 1 uM by luciferase reporter gene assay; type: functional, cell-based; conditions: PC-3; summary of the method: as §1
PC-3 [3] = test: Cytotoxicity against human PC3 cells incubated for 72 hrs by MTT assay; type: functional, cell-based; conditions: PC-3, 72 h; summary of the method: as §2
PC-3 [4] = test: Antagonist activity at androgen receptor T887A mutant expressed in human PC3 cells assessed as reduction in DHT-induced receptor transactivation at 0.1 to 1 uM by luciferase reporter gene assay; type: functional, cell-based; summary of the method: as §1
[5] = biological target: T2, Androgen receptor (Homo sapiens) (UniProt P10275); test: Antagonist activity at androgen receptor expressed in human PC3 cells assessed as reduction in DHT-induced receptor transactivation at 0.1 to 1 uM by luciferase reporter gene assay; type: functional, cell-based; conditions: PC-3; summary of the method: as §1
T2 sequence (whole entry): T1 sequence (whole entry) with Y875H

[6] = biological target: T2, Androgen receptor (Homo sapiens); test: Antagonist activity at androgen receptor in human LNCaP cells assessed as increase in Maspin protein expression at 1 or 2.5 uM incubated for 24 hrs in presence of DHT by Western blot
[7] = Cytotoxicity against human C4-2B cells incubated for 72 hrs by MTT assay; type: functional, cell-based; conditions: LNCaP C4-2B; summary of the method: as §2

Activity [1]: inactive | Activity [2]: inactive | Activity [5]: Active | Activity [6]: Active
SMILES: Cc1coc2c1C(=O)C(=O)c1c-2ccc2c1CCCC2(C)C [TANSHINONE IIA]
IC50 (LNCaP): 500 nM | IC50 (PC-3 [3]): 3300 nM | Activity (PC-3 [4]): Active | IC50 [7]: 400 nM
